Measured values from ChEMBL document CHEMBL1137430, “Incorporation of an intramolecular hydrogen-bonding motif in the side chain of 4-aminoquinolines enhances activity against drug-resistant P. falciparum” (J Med Chem, 2006).

Legend:
Plasmodium falciparum [1] = test: Antimalarial activity against chloroquine-sensitive Plasmodium falciparum 3D7; format: functional, organism-based
In short: (§1)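 P. falciparum blood-stage cultures at 37 °C under 5% CO2, 5% O2. Samples taken 72 h after drug addition, fixed in 2% paraformaldehyde about 1 h, then stained with 50 nM YOYO-1 in PBS for 24 h in the dark at 4 °C. Percent parasitized RBCs read by flow cytometry against no-drug cultures. Doses 0.1–200 nM in triplicate. IC50 from a variable-slope sigmoidal fit.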

Plasmodium falciparum [2] = test: Antimalarial activity against multidrug-resistant Plasmodium falciparum W2; format: functional, organism-based; in short: as §1

Row | Structure (SMILES) | IC50 (Plasmodium falciparum [1]) [nM] | IC50 (Plasmodium falciparum [2]) [nM]
1 | CCCN(CCCCNc1ccnc2cc(Cl)ccc12)Cc1c(F)cccc1OC | 10 | 11.2
2 | CCCN(CCCCNc1ccnc2cc(Cl)ccc12)Cc1cc(O)ccc1O | 2.2 | 8.9
3 | CCCN(CCCNc1ccnc2cc(Cl)ccc12)Cc1cccs1 | 32.1 | 140
4 | CCCN(CCCNc1ccnc2cc(Cl)ccc12)Cc1cc(F)ccc1OC | 5.2 | 
5 | CCCN(CCCCNc1ccnc2cc(Cl)ccc12)Cc1cc(F)ccc1OC | 1.9 | 4.9
6 | CCCN(CCCCNc1ccnc2cc(Cl)ccc12)Cc1ccccc1O | 7 | 20
7 | CCCN(CCCCNc1ccnc2cc(Cl)ccc12)Cc1ccc(Cl)o1 | 4.3 | 6
8 | CCCN(CCCNc1ccnc2cc(Cl)ccc12)Cc1cccc(F)c1O | 0.98 | 2.6
9 | CCCN(CCCCNc1ccnc2cc(Cl)ccc12)Cc1cc(OC)ccc1O | 6.8 | 27.5
10 | CCCN(CCCCNc1ccnc2cc(Cl)ccc12)Cc1cccc(F)c1O | 1.4 | 4.6
11 | CCCN(CCCCNc1ccnc2cc(Cl)ccc12)Cc1cccc(OC)c1O | 1 | 4.3
12 | CCCN(CCCNc1ccnc2cc(Cl)ccc12)Cc1ccccc1O | 0.65 | 1.8
13 | CCCN(CCCCNc1ccnc2cc(Cl)ccc12)Cc1cc(OC(F)(F)F)ccc1O | 2.4 | 5.9
14 | CCCN(CCCCNc1ccnc2cc(Cl)ccc12)Cc1ccco1 | 3.1 | 4
15 | CCCN(CCCNc1ccnc2cc(Cl)ccc12)Cc1ccco1 | 12.2 | 33
16 | CCCN(CCCCNc1ccnc2cc(Cl)ccc12)Cc1cccc2c1OCO2 | 4.2 | 23
17 | CCCN(CCCNc1ccnc2cc(C)ccc12)Cc1cc([N+](=O)[O-])ccc1O | 38.8 | 126
18 | CCCN(CCCCNc1ccnc2cc(Cl)ccc12)Cc1cccs1 | 7.2 | 22
19 | CCCN(CCCCNc1ccnc2cc(Cl)ccc12)Cc1ccc(C)o1 | 7.4 | 30.2
20 | CCCN(CCCNc1ccnc2cc(Cl)ccc12)Cc1cc(O)ccc1O | 2.9 | 22.5
